Measurements reported in article PMC7594119 (ACS Omega, 2020).

Assays:
MCF-7 cells [1] = assay: Annexin-V/PI staining apoptosis, MCF-7; format: cell-based; conditions: MCF-7, IC50 concentration, 48 h
Summary of the method: (§1)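 MCF-7 and A549 cells were treated with test compound or vehicle for 48 h, then harvested. They were stained with annexin-V/PI and analysed by flow cytometry to quantify apoptotic cells.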

[2] = test system: CDK6 expression in A549 cells; assay: CDK6 protein expression; format: cell-based, human; conditions: A549, IC50 dose
Summary of the method: (§2)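 MCF-7 and A549 cells were treated with test compound or vehicle for a stipulated time, then harvested by trypsinization. They were lysed in RIPA buffer and protein was quantified by BCA. CDK6 was detected by Western blot with anti-CDK6 antibody, and band intensity was normalized to β-actin loading control.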

A549 cells [3] = assay: Annexin-V/PI staining apoptosis, A549; format: cell-based, human; conditions: A549, IC50 concentration, 48 h
Summary of the method: as §1

MCF-7 cells [4] = assay: Cell viability MTT assay, MCF-7; format: cell-based; conditions: Homo sapiens, MCF7, 72 h, read-out: IC50, cell viability
Summary of the method: (§3)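 Cells were seeded at 5000–5500/well in 96-well plates and exposed to test compound (0–250 μM) for 72 h. MTT (from 5 mg/mL stock in PBS, pH 7.4) was added for 4–5 h. Formazan was dissolved in DMSO and OD read at 570 nm, then converted to % viability. Data are mean ±SD, n = 3.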

A549 cells [5] = assay: Cell viability MTT assay, A549; format: cell-based; conditions: Homo sapiens, A549, 72 h, read-out: IC50, cell viability
Summary of the method: as §3

[6] = test system: CDK6 expression in MCF-7 cells; assay: CDK6 protein expression; format: cell-based; conditions: MCF-7, IC50 dose
Summary of the method: as §2

MCF-7 cells [7] = assay: ROS determination; format: cell-based; conditions: MCF-7, IC50 dose, 5–6 h
Summary of the method: (§4)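 MCF-7 and A549 cells were treated with test compound or DMSO vehicle for 5–6 h. They were then loaded with 10 μM H2DCFDA for 30 min, trypsinized, and washed twice with PBS. Total ROS was measured by flow cytometry.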

CDK6 [8] = biological target: T1, CDK6 (Homo sapiens, UniProt Q00534); assay: Kinase inhibition; format: biochemical
T1 sequence (Q00534 whole entry): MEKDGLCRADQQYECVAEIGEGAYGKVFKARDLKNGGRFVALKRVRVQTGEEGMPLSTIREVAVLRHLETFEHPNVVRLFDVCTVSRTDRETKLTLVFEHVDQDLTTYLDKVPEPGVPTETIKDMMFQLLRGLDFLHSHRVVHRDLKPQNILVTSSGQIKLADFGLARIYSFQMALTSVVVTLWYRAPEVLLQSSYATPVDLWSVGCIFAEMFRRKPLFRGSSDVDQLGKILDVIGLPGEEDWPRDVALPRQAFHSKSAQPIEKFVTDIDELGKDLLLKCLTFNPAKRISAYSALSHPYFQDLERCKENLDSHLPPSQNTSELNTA
Summary of the method: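 Purified recombinant CDK6 (pET28a+, E. coli Codon+ expression, Ni-NTA) at 1 μM was incubated with 50 μM fresh ATP and increasing test compound (0–10 μM) for 1 h at 25 °C. Malachite green stopped the reaction, with colour developed 15–20 min at room temperature.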

CDK6 [9] = biological target: T1, CDK6; assay: Fluorescence quenching binding studies with CDK6; conditions: for Kq (bimolecular quenching rate constant): Kq=Ksv/τ0; for ΔG: van't Hoff; for Kd: K (binding constant, modified Stern–Volmer)
MCF-7 cells [10] = assay: Colony formation assay, MCF-7; format: cell-based; conditions: MCF-7, IC50 concentration, 8–10 days
Summary of the method: (§5)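 MCF-7 or A549 cells were plated at about 1000–1500 cells/well in 6-well plates. They were treated with test compound for 8–10 days at 37 °C, 5% CO2, with DMSO as vehicle control. Colonies were fixed with 100% methanol, stained with crystal violet, and counted by image analysis relative to vehicle.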

A549 cells [11] = assay: ROS determination; format: cell-based, human; conditions: A549, IC50 dose, 5–6 h
Summary of the method: as §4

A549 cells [12] = assay: Colony formation assay, A549; format: cell-based, human; conditions: A549, IC50 concentration, 8–10 days
Summary of the method: as §5

CDK6 [13] = biological target: T1, CDK6; assay: Isothermal titration calorimetry with CDK6; conditions: ITC, 25 °C, one binding site model
Summary of the method: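 Recombinant CDK6 was expressed from pET28a+ in E. coli Codon+ cells (IPTG induction at 18 °C) and purified on Ni-NTA. Protein was dialysed against 25 mM Tris, 200 mM MgCl2, with ligand dissolved in the same buffer and 1% v/v DMSO added to protein. At 25 °C, 500 μM test compound in the syringe was titrated into 15 μM CDK6. Buffer-titration heats were subtracted before fitting n, ΔH and Ka.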

[14] = van't Hoff plot over 15, 25, 30 °C, same value printed at each temperature

## O=c1c(O)c(-c2ccc(O)c(O)c2)oc2cc(O)cc(O)c12 [quercetin]
MCF-7 cells [1]
  cells in which apoptosis is induced: ~21.10%
[2]
  effect on CDK6 expression: decreases the CDK6 expression
A549 cells [3]
  cells in which apoptosis is induced: ~16.22%
MCF-7 cells [4]
  IC50: 41.8 ± 2.21 µM
A549 cells [5]
  IC50: 52.4 ± 2.44 µM
[6]
  effect on CDK6 expression: decreases the CDK6 expression
MCF-7 cells [7]
  effect on ROS production: decreases the production of ROS
CDK6 [8]
  IC50: 5.89 µM
CDK6 [9]; 15 °C
  Ksv (Stern–Volmer constant): 16.3 10^4 M^–1
  n (number of binding sites): 1.35
  Kq (bimolecular quenching rate constant): 6.03 10^13 M^–1 s^–1
  ΔG: –9.400 kcal mol^–1
  Kd: 0.0769 µM
CDK6 [9]; 25 °C
  Ksv (Stern–Volmer constant): 13.6 10^4 M^–1
  TΔS: 2.46 kcal mol^–1
  n (number of binding sites): 1.33
  Kq (bimolecular quenching rate constant): 5.03 10^13 M^–1 s^–1
  ΔG: –9.482 kcal mol^–1
  Kd: 0.104 µM
CDK6 [9]; 30 °C
  Ksv (Stern–Volmer constant): 12.2 10^4 M^–1
  TΔS: 2.50 kcal mol^–1
  n (number of binding sites): 1.33
  Kq (bimolecular quenching rate constant): 4.51 10^13 M^–1 s^–1
  ΔG: –9.524 kcal mol^–1
  Kd: 0.143 µM
CDK6 [9]; [14]
  ΔH: –7.019 kcal mol^–1
  ΔS: 8.267 cal mol^–1 K^–1
MCF-7 cells [10]
  effect on colonization (colony formation): significantly decreases the colonization
A549 cells [11]
  effect on ROS production: decreases the production of ROS
A549 cells [12]
  effect on colonization (colony formation): significantly decreases the colonization
CDK6 [13]
  ΔH: -112 ± 0.457 kcal/mol
  ΔS: −351 cal/mol/deg
